# B1: GYF1 NC*: GYF1 L60D, F65D, V68D; non-canonical mutant (protein, UniProt O75420 1-1035, looked up, variant L60D F65D V68D)
# GRB10-interacting GYF protein …: MAAETLNFGPEWLRALSGGGSVASPPPSPAMPKYKLADYRYGREEMLALYVKENKVPEEDQDKEDAADLQDEPLQPLALEPLTEEEQRNFSLSVNSVAVLRLMGKGAGPPLAGTSRGRGSTRSRGRGRGDSCFYQRSIEEGDGAFGRSPREIQRSQSWDDRGERRFEKSARRDGARCGFEEGGAGPRKEHARSDSENWRSLREEQEEEEEGSWRLGAGPRRDGDRWRSASPDGGPRSAGWREHGERRRKFEFDLRGDRGGCGEEEGRGGGGSSHLRRCRAPEGFEEDKDGLPEWCLDDEDEEMGTFDASGAFLPLKKGPKEPIPEEQELDFQGLEEEEEPSEGLEEEGPEAGGKELTPLPPQEEKSSSPSPLPTLGPLWGTNGDGDETAEKEPPAAEDDIRGIQLSPGVGSSAGPPGDLEDDEGLKHLQQEAEKLVASLQDSSLEEEQFTAAMQTQGLRHSAAATALPLSHGAARKWFYKDPQGEIQGPFTTQEMAEWFQAGYFSMSLLVKRGCDEGFQPLGEVIKMWGRVPFAPGPSPPPLLGNMDQERLKKQQELAAAALYQQLQHQQFLQLVSSRQLPQCALREKAALGDLTPPPPPPPQQQQQQLTAFLQQLQALKPPRGGDQNLLPTMSRSLSVPDSGRLWDVHTSASSQSGGEASLWDIPINSSTQGPILEQLQLQHKFQERREVELRAKREEEERKRREEKRRQQQQEEQKRRQEEEELFRRKHVRQQELLLKLLQQQQAVPVPPAPSSPPPLWAGLAKQGLSMKTLLELQLEGERQLHKQPPPREPARAQAPNHRVQLGGLGTAPLNQWVSEAGPLWGGPDKSGGGSSGLGLWEDTPKSGGSLVRGLGLKNSRSSPSLSDSYSHLSGRPIRKKTEEEEKLLKLLQGIPRPQDGFTQWCEQMLHTLSATGSLDVPMAVAILKEVESPYDVHDYIRSCLGDTLEAKEFAKQFLERRAKQKASQQRQQQQEAWLSSASLQTAFQANHSTKLGPGEGSKAKRRALMLHSDPSILGYSLHGSSGEIESVDDY
# Test system: 4EHP
# Assay: Pull-down / coimmunoprecipitation with 4EHP in HEK293T cell lysates
# Assay type: binding, human
# Conditions: HEK293T cells, GFP-tagged protein and V5-SBP-4EHP, Western blot
# Summary of the method: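 Streptavidin-bead pull-down from RNase A-treated HEK293T lysates of cells expressing V5-SBP-tagged 4EHP or eIF4E (wild type or mutants). Co-bound endogenous GYF2, 4E-T and 4E-BP1 were probed; for 4EHP, co-expressed GFP-4E-BP1 was also probed, with V5-SBP-MBP as negative control. Inputs and bound fractions were analysed by Western blot with anti-V5, anti-GFP, anti-GYF2 and other antibodies, using ECL detection.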
molecule,measurement,value
"4E-BP1 C: 4E-BP1 Y54A, L59A; canonical motif mutant","interaction with 4EHP in cells, overexpressed binding partner",abolished its interaction with 4EHP
B1,"interaction with 4EHP in cells, overexpressed binding partner",did not affect binding to overexpressed 4EHP in human cells
